The list is not random: actives were taken first. Their share in the collection is about 1.9%.
Autophagy mod = modulators of autophagy. MEF GFP-LC3 puncta imaging; test concentration mostly 10 µM. calls only at 10 µM (by protocol). hit rate 0.98% among 190,000. AID 463193;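 active means percentage of spot-positive cells more than 3 SD above its plate mean, without a fluorescence outlier flag or 80% toxicity; inconclusive means no clear call, values can overlap the other calls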
HSV augment = HSV replication enhancement; HSV replication augmentation in cells, fold increase; maximum fold increase; hit rate 0.005% among 220,000; in the data active means maximum fold increase above about 1.5; inconclusive means no clear call, values can overlap the other calls; tested in PC3 cells
Ins promoter up = MIN6 insulin promoter up-regulation. MIN6 insulin promoter-GFP reporter, high-content imaging; active compounds read high. z-score at 5 µM. hit rate 0.3% among 190,000. AID 1625;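 active means z-score above 3 at 5 µM with at least 500 cells counted in the well; inconclusive means wells under 500 cells, flagged as cytotoxic or low count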
MT stabilizer = microtubule stabilizers in HeLa cells; % tubulin-high responders, % at 10 µM; hit rate 0.83% among 200,000; HeLa tubulin immunostaining HCS, 24 h; share of cells brighter than vehicle mean+2SD;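 active means plate Z-score above 3 for both tubulin-high and condensed-nucleus cell shares, with cell loss under 80%, at 10 µM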;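 further: anti alpha tubulin signal scored within the nucleus-defined area of each cell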
bCat nuc transl = beta-catenin nuclear translocation modulation; HeLa beta-catenin nuclear translocation, immunofluorescence imaging; nuclear translocation activity, % at 5 µM; hit rate 0.3% among 190,000; AID 1665;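 active means nuclear translocation activity above 50% at 5 µM, with a well cell count of 50 or more; inconclusive means wells under 50 cells across six images, flagged as toxic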;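 further: per-cell ratio of nuclear to cytoplasmic median beta-catenin stain intensity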
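Test system: HeLa cells, endogenous beta-catenin; Compound: single 5 µM dose plus 0.02–20 µM confirmation series; Times: compound exposure 24 h at 37°C; Signal: fluorescence imaging of beta-catenin antibody stain plus DAPI; Read-out: % activation, nuclear-to-cytoplasmic median beta-catenin signal ratio per cell.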
Furin inh = blocks human furin protease activity | purified furin, fluorogenic substrate cleavage | AID 463115 | P09958 | inhibition, % at 20 µM or 30 µM | hit rate 0.061% among 220,000; in the data active means inhibition above about 25%
Target sequence (P09958 108-714 limits assumed): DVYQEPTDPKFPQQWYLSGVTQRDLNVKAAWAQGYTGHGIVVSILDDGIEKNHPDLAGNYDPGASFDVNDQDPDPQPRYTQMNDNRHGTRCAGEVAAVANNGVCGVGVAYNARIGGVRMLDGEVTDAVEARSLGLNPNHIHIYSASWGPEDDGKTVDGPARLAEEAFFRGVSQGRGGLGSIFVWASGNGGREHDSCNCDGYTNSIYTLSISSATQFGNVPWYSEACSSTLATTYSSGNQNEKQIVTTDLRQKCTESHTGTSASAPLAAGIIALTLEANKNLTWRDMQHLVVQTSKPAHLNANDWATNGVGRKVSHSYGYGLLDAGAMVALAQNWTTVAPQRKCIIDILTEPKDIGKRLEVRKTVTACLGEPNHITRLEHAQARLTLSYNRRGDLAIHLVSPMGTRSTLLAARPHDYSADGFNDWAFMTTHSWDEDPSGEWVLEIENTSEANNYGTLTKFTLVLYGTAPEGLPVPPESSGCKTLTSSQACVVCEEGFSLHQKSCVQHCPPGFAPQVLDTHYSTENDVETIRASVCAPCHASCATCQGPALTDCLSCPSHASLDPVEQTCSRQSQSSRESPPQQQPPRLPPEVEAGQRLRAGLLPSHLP
Of the large screens only hits and unclear results are named; the others gave an inactive call.

CCOC(=O)c1ccc(NC(=S)N(CCCN2CCN(CC)CC2)Cc2ccco2)cc1	Autophagy mod active
Cc1ccc(-c2cc(C(F)F)n3ncc(C(=O)N4CCc5ccccc54)c3n2)cc1	Autophagy mod active, MT stabilizer 11
Cc1ccc(NC(=O)/C=C/c2ccc([N+](=O)[O-])s2)c(C)c1	Ins promoter up 13 (no result: HSV augment)
O=C(O)CNC(=O)/C(=C\c1ccc2c(c1)OCO2)NC(=O)c1ccc(Br)cc1	none
Cc1ccc(C)c(N2CCN(C(=O)c3ccc(CS(=O)(=O)c4ccccc4C)o3)CC2)c1	none (no result: bCat nuc transl)
Cn1c(C(=O)OC(C(=O)NC2CCCCC2)c2cccnc2)cc2sccc21 (centres undefined)	none
COc1ccc(C(C)C)cc1S(=O)(=O)N1CCN(c2ccccc2)CC1	none
c1ccc(-c2cn3nc(-c4ccccc4)c(-c4ccccc4)nc3n2)cc1	Autophagy mod active
C=C(C)COc1ccc(-c2[nH]ncc2-c2ccc(Br)cc2)c(O)c1	MT stabilizer 19
Cc1cc(N/N=C/c2ccc(O)cc2O)nc(-c2ccccc2O)n1	Autophagy mod active
CCOC(=O)c1ccc(NC(=O)c2c(N)n(Cc3ccccc3)c(=O)[nH]c2=O)cc1	none (no result: Autophagy mod, Ins promoter up, MT stabilizer, bCat nuc transl, Furin inh)
CC(=O)Nc1ccc(N2CCc3c(C)c(C#N)c4nc5ccccc5n4c32)cc1	Autophagy mod active, Ins promoter up 3.8
CCOCCCNCc1cn(-c2ccc(F)cc2F)nc1-c1ccccc1C	none
CC(C)c1ccc(C2CC(=O)N3CN(C)CSC3=C2C#N)cc1 (centres undefined)	none (no result: bCat nuc transl)
CCOc1ccc(-n2c(SCC(=O)NC(C)CC)nc3n[nH]c(C)c3c2=N)cc1 (centres undefined)	Ins promoter up 3
Cc1ccc(S(=O)(=O)NCCC(=O)Nc2nnc(C3CC3)s2)cc1C	none (no result: Ins promoter up)
COc1ccc(C(=O)c2ccc(OC)c(N)c2)cc1N	Autophagy mod active, MT stabilizer 34 (no result: bCat nuc transl)
COc1ccc(CNC(=O)C(C#N)c2nc3ccccc3nc2N2CCCC2)cc1 (centres undefined)	Autophagy mod active
Cc1ccc(Cn2c(=N)n(CC(=O)c3ccc([N+](=O)[O-])cc3)c3ccccc32)cc1	Ins promoter up inconclusive
COc1ccc2c(c1)c1nc3ccccc3nc1n2CC(=O)OC(C)C	Autophagy mod active (no result: HSV augment, Ins promoter up, bCat nuc transl)
CCOC(=O)Nc1nc(-c2ccccc2)c(C(=O)c2ccc(Cl)cc2)s1	bCat nuc transl 182
CCOC(=O)C(C)Oc1cccc2c(=O)n(CC(=O)Nc3ccc4c(c3)OCCO4)ccc12 (centres undefined)	none
COc1ccc2nc(SCC(=O)Nc3ccc(S(=O)(=O)N4CCCC4)cc3)c(C#N)cc2c1	Ins promoter up 3.5
COc1ccc(N(CC(=O)NCc2ccccc2)C(=O)CCC(=O)Nc2cc(C)ccn2)c(OC)c1	none (no result: Autophagy mod, MT stabilizer)
Clc1ccccc1-c1nc2ccccc2c2nc3ccccc3n12	Autophagy mod active
CCOc1ccc(N(CC(=O)N/N=C/c2cc([N+](=O)[O-])ccc2Cl)S(C)(=O)=O)cc1	none
Cc1cc(C)c(S(=O)(=O)Nc2ccccc2C(=O)OCC(=O)NCc2ccccc2)c(C)c1	none
Cc1cccc(CN2C(=O)c3ccccc3Sc3ccc(C(=O)NCCN4CCOCC4)cc32)c1	none
Cc1cc(N2CCN(c3nc(N4CCOCC4)nc4ccccc34)CC2)c2ccccc2n1	Autophagy mod active (no result: HSV augment, Ins promoter up, bCat nuc transl)
COc1ccc(OCCSc2nnc(C(C)NC(=O)c3ccccc3F)n2C)cc1 (centres undefined)	none
CN(C)c1ccc(C(=O)c2ccc(N(C)C)c3ccccc23)cc1	Autophagy mod active (no result: HSV augment)
Cc1ccc(C2CC(=O)NC(SCc3ccccc3)=C2C#N)o1 (centres undefined)	Ins promoter up 3.4
COCCNC(=O)C(c1ccccc1F)N(C(=O)C(=O)NC1CCCC1)C1CCCCC1 (centres undefined)	none
O=C(c1ccc(Br)cc1)c1cc([N+](=O)[O-])ccc1N1CCCCC1	MT stabilizer 17, bCat nuc transl 63
CCN1C(=O)/C(=C\c2cn(-c3ccccc3)nc2-c2cccnc2)SC1=S	Autophagy mod active
COc1ccc(OC)c(C2C(C#N)=C(N)Oc3cc(N)ccc32)c1 (centres undefined)	none
CCCCC(C(=O)O)C(C)CC(=O)NNC(=O)c1ccco1 (centres undefined)	none
Cc1ccc(C2CC(=O)NC(SCC(=O)Nc3nccs3)=C2C#N)cc1 (centres undefined)	none
O=C(COc1ccccc1Br)NCCc1nc2ccccc2[nH]1	none (no result: Ins promoter up)
C=CCn1c(Oc2cc(C)ccc2C)nc2c1c(=O)n(C)c(=O)n2C	Autophagy mod active
CCN(CC(=O)Nc1ccccc1OC)CC(=O)Nc1ccccc1C(F)(F)F	MT stabilizer 18
Cc1ccc(C(=O)CSC2=C(C#N)C(c3ccco3)C3=C(CCCC3=O)N2)cc1 (centres undefined)	MT stabilizer 20, bCat nuc transl 130
O=c1nc2ccccc2c2n1CC(CN1CCN(C(c3ccccc3)c3ccccc3)CC1)N2 (centres undefined)	none
COc1ccccc1Nc1cc(N2CCOCC2)c2nonc2c1[N+](=O)[O-]	MT stabilizer 16
Cc1cc(NC(=O)CSc2nc3cc(C(=O)NCCCOC(C)C)ccc3c(=O)n2Cc2ccco2)no1	none
O=c1[nH]c(/C=C/c2ccccc2OC(F)F)nc2c1cnn2-c1ccccc1	Ins promoter up 3.2
Cc1ccc(N(C(=O)CCl)C(C(=O)NC2CCCCC2)c2cccnc2)cc1C (centres undefined)	Autophagy mod active (no result: Ins promoter up)
Cc1onc(-c2ccccc2)c1C(=O)N1CCCN(C(=O)c2c(-c3ccccc3)noc2C)CC1	none (no result: Ins promoter up, bCat nuc transl)
COc1ccc(-c2c(-c3ccc(O)cc3O)n[nH]c2C)cc1OC	MT stabilizer 35 (no result: bCat nuc transl)
O=C(CN1CCN(S(=O)(=O)c2ccc(Br)cc2)CC1)N/N=C/c1ccc(Cl)c([N+](=O)[O-])c1	MT stabilizer 13 (no result: HSV augment)
COC(=O)c1[nH]c2cc(OC)ccc2c1NC(=O)c1nonc1C	MT stabilizer 37
CCOc1cccc(-c2nnc3sc(-c4cc(OC)c(OC)c(OC)c4)nn23)c1	none (no result: HSV augment)
CCc1ccc2[nH]c(=O)c(CN(Cc3ccc(OC)cc3)Cc3nnnn3CCOC)cc2c1	Autophagy mod active
CNc1cc(-n2nc(C)cc2-c2ccccc2)ncn1	none
COc1ccc(OC)c(-c2cc(-c3cccnc3)nc(N)c2C#N)c1	none (no result: Autophagy mod, MT stabilizer)
COc1ccccc1N1CCN(C(=O)c2c(-c3ccccc3)noc2C)CC1	MT stabilizer 28, bCat nuc transl 126
CCN(C(=O)CSc1nnc(C)n1Cc1ccccc1)C1CCS(=O)(=O)C1 (centres undefined)	Autophagy mod active
COc1cc([N+](=O)[O-])ccc1-c1ccc(/C=N/NC(N)=O)o1	Ins promoter up 3.3 (no result: Autophagy mod, MT stabilizer)
COc1ccc2c(c1)c1nc3ccccc3nc1n2CCCN1C(=O)c2ccccc2C1=O	none
C(#Cc1ccccc1)C[N+]1(CC#Cc2cccc3ccccc23)CCOCC1	none
COc1ccc(C2=NOC(C(=O)O)C2)cc1 (centres undefined)	none (no result: Ins promoter up)
CCSC1=C(C#N)C(c2ccc(C)o2)CC(=O)N1 (centres undefined)	none (no result: Autophagy mod, MT stabilizer)
COc1cc(C(C[N+](=O)[O-])c2c(C)[nH]c3ccccc23)ccc1O (centres undefined)	Autophagy mod active
CCOC(=O)N1CCN(c2c(F)cc3[nH]c(=S)[nH]c3c2Br)CC1	Autophagy mod active, MT stabilizer 47

Assay outcomes from PubChem.
